IDE act – IDE (human) activation, cell-based | activation, % at 5.96 µM | actives 0.073% (n = 340,000) | HEK cells, FAbeta-B cleavage, fluorescence polarization; 0% vehicle, 100% cell-free pure enzyme wells | P14735 | AID 493087;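 active = activation above the mean of all tested compounds plus 3 SD, set per screening campaign, cut at about 17% in these data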
IDE inh – inhibits human insulin-degrading enzyme in HEK cells; FAbetaB cleavage, fluorescence polarization; inhibition, % at 5.59 µM; actives 0.41% (n = 320,000); AID 434962;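 active = percent inhibition above the average of all tested compounds plus 3 SD, set per screening campaign, cut at about 16% in these data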;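 also: IDE supplied by intact live HEK cells; FP after avidin binding of uncleaved biotin substrate so inhibition keeps polarization high; 0% = DMSO wells and 100% = 60 µM reference IDE inhibitor Ii1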
TPT1 inh – inhibitors of Candida albicans tRNA 2'-phosphotransferase TPT1. recombinant caTPT1, FP RNA substrate dephosphorylation. inhibition, % at 5 µM. actives 0.81% (n = 300,000). AID 1962;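 active = inhibition above the mean of all tested compounds plus 3 SD, set per screening campaign, cut at about 24% in these data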;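 also: plate controls were DMSO alone for no effect and ferristatin control at 100 nM for full effect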
Tb MetRS inh – Trypanosoma brucei MetRS inhibition; purified T. brucei MetRS, ATP depletion, Kinase-Glo luminescence; inhibition, % at 11.9 µM; actives 0.4% (n = 360,000); AID 624268;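 active = inhibition above a per-plate cutoff of the control wells' mean inhibition plus 3 SD, cut at about 5.5% in these data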;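 also: 0% = DMSO wells median and 100% = median of wells with control inhibitor compound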
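assay system = parasite MetRS enzyme | timing = 15 min preincubation, 2 h reaction, all 25 °C | evaluation = percent inhibition relative to median high and low control wells | medium = HEPES buffer containing pyrophosphatase, BSA, spermine, DTT | compound = single dose, 11.9 µM final nominal, 0.9% final DMSO | detection = Kinase-Glo luminescence, ATP depletion format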
HNF4A DNA FP – change in binding of human HNF4 alpha to DNA; HNF4a-FITC DNA binding, fluorescence polarization, 1 h; activity change, % at 10 µM; P41235; actives 0.3% (n = 360,000); in the data active = activity change above about 30%, passing the limit was not always enough
Target sequence (P41235 whole entry, looked up): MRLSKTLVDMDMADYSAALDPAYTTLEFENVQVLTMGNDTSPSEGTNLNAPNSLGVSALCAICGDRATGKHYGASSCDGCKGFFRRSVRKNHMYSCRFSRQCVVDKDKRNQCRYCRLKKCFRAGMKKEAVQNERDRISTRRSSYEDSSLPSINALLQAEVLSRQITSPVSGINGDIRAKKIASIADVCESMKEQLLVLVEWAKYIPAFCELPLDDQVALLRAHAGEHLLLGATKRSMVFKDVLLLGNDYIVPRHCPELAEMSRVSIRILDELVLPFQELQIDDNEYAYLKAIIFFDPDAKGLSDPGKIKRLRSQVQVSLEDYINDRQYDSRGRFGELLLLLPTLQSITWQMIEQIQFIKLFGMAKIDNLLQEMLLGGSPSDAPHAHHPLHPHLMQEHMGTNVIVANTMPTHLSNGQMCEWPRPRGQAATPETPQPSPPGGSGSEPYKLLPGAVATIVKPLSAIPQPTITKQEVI
CSN deneddyl inh – inhibitors of human CSN-mediated cullin deneddylation | AID 651999 | Q92905 | Purified CSN, SCF-Nedd8-OG deneddylation, fluorescence polarization | actives 0.38% (n = 360,000) | inhibition, % at 12.5 µM;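 active = pattern-corrected inhibition above about 35%, with an unprinted fluorescence ratio check between 0.5 and 1.5, limit read from the data, passing the limit was not always enough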;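 also: 0% = enzyme with substrate and 100% = substrate without enzyme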
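Test system: Human Csn5 produced in HEK293T cells | Compound: 12.5 µM single point | Times: 90 min, room temperature | Signal: Fluorescence polarization readout | Read-out basis: % inhibition of substrate cleavage by Csn5 | Controls: no-enzyme wells high, enzyme-with-substrate wells low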
TbMetRS confirm – confirmation of Trypanosoma brucei MetRS inhibitors | actives 93% (n = 1,400) | inhibition, % at 11.9 µM | T. brucei MetRS enzyme, luminescence (ATP depletion) | shares compounds with Tb MetRS inh; in the data active = inhibition above about 7%
Jurkat cytotox – Jurkat T cell cytotoxicity for MetRS hits. inhibition, % at 8.3 µM. actives 12% (n = 1,400). shares compounds with Tb MetRS inh. Jurkat cells viability, ATP luminescence; in the data active = inhibition above about 15%;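 also: 0% = vehicle and 100% = reference inhibitor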
Tb MetRS inh FP – T. brucei MetRS inhibition, orthogonal assay. shares compounds with Tb MetRS inh. purified T. brucei MetRS, fluorescence polarization. inhibition, % at 11.9 µM. actives 44% (n = 1,400). AID 651607; in the data active = inhibition above about 17%;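 also: 0% = vehicle wells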
Active calls of the source: *; / = not tested or not shown. This is a sample that favours compounds with a hit; in the whole collection about 1.7% have one here.

SMILES	IDE act	IDE inh	TPT1 inh	Tb MetRS inh	HNF4A DNA FP	CSN deneddyl inh	TbMetRS confirm	Jurkat cytotox	Tb MetRS inh FP
COc1cc(/C=N/Nc2nc3ccccc3[nH]c2=O)ccc1O	1	-1	-1	-1	-2	5	/	/	/
COc1ccc(COC(=O)CCNC(=O)c2ccc(Cl)cc2)cc1	2	0	0	7.0*	-1	0	28*	-4	14
Nc1n[nH]c(N)c1N=Nc1ccc(Cl)cc1Cl	-1	-1	1	9.7*	2	1	22*	19*	36*
CC(O)CNc1nc2ccccc2n1-c1ncnc2sc3c(c12)CCC3 (stereo not given)	1	1	5	9.3*	2	1	16*	4	6
Cc1ccc(SCCC(=O)N/N=C/c2ccccc2O)cc1	1	-5	2	18*	-5	-1	80*	13	51*
O=C(CN1C(=O)c2ccccc2S1(=O)=O)Nc1cc(S(=O)(=O)N2CCCCC2)ccc1Cl	4	/	/	0	-2	1	/	/	/
Cc1ccc(N=Cc2c(O)c3ccccc3n(C)c2=O)cc1	0	/	/	-1	-3	-3	/	/	/
O=[N+]([O-])c1ccc(O)c(/C=N/Nc2nc3ccccc3[nH]2)c1	8	-2	3	9.5*	0	-3	14*	98*	15
O=C(NCc1nc2ccccc2[nH]1)C1=C[C@H](c2ccc3c(c2)OCO3)C[C@H](OCCCCO)O1	7	2	-2	69*	-2	1	89*	-3	76*
CCN1CCN(c2ccc(NC(=O)CC3OC(=O)c4ccccc43)cc2C)CC1 (stereo not given)	/	/	/	0	-3	-1	/	/	/
S=C1NC(c2ccccc2)=CC(c2ccccc2)N1 (stereo not given)	/	5	-16	-1	2	-5	/	/	/
COc1ccc(NC(=O)CN(C)C(=O)c2oc3c(ccc4ccccc43)c2C)cc1	-2	6	/	6.4*	2	6	23*	-7	13
N#Cc1ccccc1S(=O)(=O)c1ccccc1C(=O)Nc1ccccc1	4	-2	-4	0	0	-9	/	/	/
c1ccc2cc3[nH]c(CN4CCOCC4)nc3cc2c1	-1	5	4	6.6*	0	3	13*	10	-1
O=C1CC(SCc2nc3ccccc3[nH]2)C(=O)N1c1ccc(Cl)cc1 (stereo not given)	0	8	-3	5.7*	2	1	5.7*	-2	0
CCOC(=O)N1CCN(c2ccncc2S(=O)(=O)N2CCCCC2)CC1	3	-1	-2	0	2	-6	/	/	/
O=C(CSc1nc2ccccc2[nH]1)NCc1ccc2c(c1)OCO2	-3	5	-2	28*	-7	-1	43*	1	20*
Cc1[nH]c2ccccc2c1C(=O)C(=O)NCCc1ccc(S(N)(=O)=O)cc1	6	2	5	50*	-2	-4	66*	-3	45*
Cc1ccc(C(=O)NNC(=O)c2ccc(-n3cncn3)c([N+](=O)[O-])c2)cc1	2	0	-2	11*	-1	2	41*	-6	20*
c1ccc(-c2nnc(SCc3nc4ccccc4[nH]3)n2Cc2ccco2)nc1	-1	1	1	4	3	8	/	/	/

Screening results (PubChem)
